The values below come from ChEMBL document CHEMBL4261548, “Mitochondria-targeted betulinic and ursolic acid derivatives: synthesis and anticancer activity” (Medchemcomm, 2017).

For assay [1], the system named is HCT-116. The assay is described as follows: Inhibition of mitochondrial respiration in human HCT116 cells after 24 hrs in presence of oligomycin/CCCP/rotenone/antimycin. The format is functional, cell-based. The procedure, abridged: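 About 15 000 HCT116 cells per well adhered overnight and were treated for 24 h. They were then held 1 h at 37 °C without CO2 in unbuffered DMEM (5 mM glucose, 2 mM glutamine, pH 7.4). Oxygen consumption was measured by Seahorse XF-96: basal, then sequential oligomycin, CCCP, and rotenone plus antimycin A. Data were normalized to total protein per well.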

The test system of assay [2] is HCT-116. The assay is described as follows: Induction of apoptosis in human HCT116 cells assessed as release of cytochrome C from mitochondria at 3.5 uM by SDS/PAGE analysis. The assay is classed as functional, cell-based. An outline of the steps:
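HCT116 cells at about 1 × 10^6 per 100 μl were permeabilized with 0.01% digitonin in 150 mM KCl, 1 mM MgCl2, 0.2 mM EGTA and 5 mM Tris for 10 min at room temperature. Supernatant (cytosol) and pellet (mitochondria) were separated by centrifugation. Cytochrome c in each fraction was detected by 15% SDS-PAGE and western blot.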

Assay [3] can be described thus: Cytotoxicity against human Tet21N cells assessed as decrease in cell viability by trypan blue test. The format is functional, cell-based.
For another assay, the system named is MCF7. The assay is described as follows: Cytotoxicity against human MCF7 cells assessed as decrease in cell viability by trypan blue test. The format is functional, cell-based.
The next assay concerns Splenocyte. The assay can be described thus: Cytotoxicity against BALB/c mouse splenocytes assessed as decrease in cell viability by trypan blue test. The assay is classed as cell-based.
The species entered for assay [4] is Homo sapiens. The assay is described as follows: Induction of apoptosis in human Tet21N cells assessed as PARP cleavage at 5 to 15 uM by Western blot analysis. The assay is classed as functional, cell-based. An outline of the steps:
(§1)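 Whole-cell lysates in lysis buffer with protease inhibitors, 10 min room temperature; insoluble material cleared at 13 000 rpm, 20 min, 4 °C; equal protein loaded for SDS-PAGE and blotted; membranes blocked 1 h in 5% non-fat milk; PARP cleavage detected by ECL. HCT116 and RKO in DMEM, SK-N-BE(2) and Tet21N in RPMI 1640 with 10% FCS; Tet21N medium also hygromycin 100 μg ml–1 and geneticin 200 μg ml–1.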

Assay [5] is filed under the species Homo sapiens. The assay is described as follows: Induction of apoptosis in human SK-N-BE(2) cells assessed as PARP cleavage at 50 uM by Western blot analysis. The format is functional, cell-based. An outline of the steps:
as §1

Assay [6] has as its system HCT-116. The assay can be described thus: Induction of apoptosis in human HCT116 cells assessed as caspase-3 cleavage using DEVD-AMC as substrate by fluorescence assay. The assay is classed as functional, cell-based.
Assay [7] concerns HCT-116. The assay can be described thus: Inhibition of mitochondrial respiration in human HCT116 cells at 1 to 2 uM after 24 hrs in presence of oligomycin/CCCP/rotenone/antimycin. The format is functional, cell-based. An outline of the steps: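 About 15 000 cells per well adhered overnight, then treated 24 h. Washed and held 1 h at 37 °C without CO2 in unbuffered DMEM (5 mM glucose, 2 mM glutamine, pH 7.4). Seahorse XF-96 oxygen consumption read: basal, then oligomycin (proton leak), CCCP (spare capacity), rotenone plus antimycin A (non-mitochondrial). Normalized to total protein per well.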

The species entered for assay [8] is Homo sapiens. The assay can be described thus: Induction of apoptosis in human Tet21N cells assessed as caspase-3 cleavage using DEVD-AMC as substrate by fluorescence assay. The format is functional, cell-based.
Assay [9] relates to HCT-116. The assay can be described thus: Induction of apoptosis in human HCT116 cells assessed as PARP cleavage at 20 uM by Western blot analysis. The assay is classed as functional, cell-based. An outline of the steps:
as §1

In assay [10] the test system is HCT-116. The assay can be described thus: Cell cycle arrest in human HCT116 cells assessed as accumulation at sub-G1 phase by propidium iodide staining-based flow cytometric method (reference value: 0.8%). The assay is classed as functional.
Another assay deals with RKO. The assay can be described thus: Induction of apoptosis in human RKO cells assessed as PARP cleavage at 50 uM by Western blot analysis. The format is functional, cell-based. An outline of the steps:
as §1

Calls of active or inactive are those of the source. The rule behind the calls is not given here.

Turning to `C=C(C)[C@@H]1CC[C@]2(C(=O)OCCOCCOCC[P+](c3ccccc3)(c3ccccc3)c3ccccc3)CC[C@]3(C)[C@H](CC[C@@H]4[C@@]5(C)CC[C@H](OC(C)=O)C(C)(C)[C@@H]5CC[C@]43C)[C@@H]12` [listing 1 of 2 here], in the assay with HCT-116 [1], the inhibition result is “Dose-dependent effect”. Moreover, the result in the assay with HCT-116 [2] was Active.
Take `C[C@H]1[C@H](C)CC[C@]2(C(=O)OCCOCCOCC[P+](c3ccccc3)(c3ccccc3)c3ccccc3)CC[C@]3(C)C(=CC[C@@H]4[C@@]5(C)CC[C@H](O)C(C)(C)[C@@H]5CC[C@]43C)[C@H]12`: the outcome with HCT-116 [2] was Active. Further, the IC50 in [3] (Homo sapiens) was determined as 810 nM; in the assay on MCF7 (Homo sapiens, MCF7), 1590 nM.
Turning to `C[C@H]1[C@H](C)CC[C@]2(C(=O)O)CC[C@]3(C)C(=CC[C@@H]4[C@@]5(C)CC[C@H](OC(=O)C(Cl)Cl)C(C)(C)[C@@H]5CC[C@]43C)[C@H]12`, the concentration for half-maximal inhibition (IC50) in assay [3] (Homo sapiens) is over 10000 nM; in the assay with MCF7 (Homo sapiens, MCF7), over 20000 nM.
With `C=C(C)[C@@H]1CC[C@]2(C(=O)OCCOCCOCC[P+](c3ccccc3)(c3ccccc3)c3ccccc3)CC[C@]3(C)[C@H](CC[C@@H]4[C@@]5(C)CC[C@H](OC(C)=O)C(C)(C)[C@@H]5CC[C@]43C)[C@@H]12` [listing 2 of 2 here], the IC50 in [3] was 1280 nM; in the assay on MCF7 (mcf7), 1510 nM.
In the case of `C=C(C)[C@@H]1CC[C@]2(C(=O)O)CC[C@]3(C)[C@H](CC[C@@H]4[C@@]5(C)CC[C@H](OC(=O)C(Cl)Cl)C(C)(C)[C@@H]5CC[C@]43C)[C@@H]12`, the IC50 in [3] (Homo sapiens) was 4900 nM; with MCF7 (Homo sapiens, MCF7) it was 15900 nM.
On to `C[C@H]1[C@H](C)CC[C@]2(C(=O)OCCOCCOCC[P+](c3ccccc3)(c3ccccc3)c3ccccc3)CC[C@]3(C)C(=CC[C@@H]4[C@@]5(C)CC[C@H](OC(=O)C(Cl)Cl)C(C)(C)[C@@H]5CC[C@]43C)[C@H]12`, for which the 50% inhibitory concentration (IC50) is 1130 nM in the assay on Splenocyte; 1180 nM in [3] (Homo sapiens); 3900 nM in the assay with MCF7 (Homo sapiens, MCF7). The outcome with HCT-116 [2] was Active.
For the compound `C[C@H]1[C@H](C)CC[C@]2(C(=O)OCCCC[P+](c3ccccc3)(c3ccccc3)c3ccccc3)CC[C@]3(C)C(=CC[C@@H]4[C@@]5(C)CC[C@H](OC(=O)C(Cl)Cl)C(C)(C)[C@@H]5CC[C@]43C)[C@H]12`, the 50% inhibitory concentration (IC50) in the assay on Splenocyte was found to be 1750 nM; in assay [3] (Homo sapiens) it was 4400 nM; in the assay on MCF7 (Homo sapiens, MCF7) it was 2760 nM. Besides, the outcome in the assay on HCT-116 [2] was Active.
Regarding `C=C(C)[C@@H]1CC[C@]2(C(=O)O)CC[C@]3(C)[C@H](CC[C@@H]4[C@@]5(C)CC[C@H](O)C(C)(C)[C@@H]5CC[C@]43C)[C@@H]12` [BETULINIC ACID], the result in the assay filed under Homo sapiens [4], in the assay listed under Homo sapiens [5], in the assay on HCT-116 [9] and in the assay on RKO was Active. Besides, the result in the assay with HCT-116 [6], in the assay filed under Homo sapiens [8] and in the assay with HCT-116 [2] was inactive. For the same compound, in the assay on HCT-116 [7], the inhibition entry was “inactive”. Further, the Activity in the assay on HCT-116 [10] was 2.2%. Further, the IC50 with MCF7 (Homo sapiens, MCF7) was over 25000 nM.
For `C=C(C)[C@@H]1CC[C@]2(C(=O)OCCOCCOCC[P+](c3ccccc3)(c3ccccc3)c3ccccc3)CC[C@]3(C)[C@H](CC[C@@H]4[C@@]5(C)CC[C@H](OC(=O)C(Cl)Cl)C(C)(C)[C@@H]5CC[C@]43C)[C@@H]12`, the half-maximal inhibitory concentration (IC50) in the assay on Splenocyte turned out to be 660 nM; in assay [3] (Homo sapiens) it was 950 nM; in the assay with MCF7 (Homo sapiens, MCF7), 2310 nM. Moreover, the outcome in the assay on HCT-116 [2] was Active.
On to `C=C(C)[C@@H]1CC[C@]2(C(=O)OCCOCCOCC[P+](c3ccccc3)(c3ccccc3)c3ccccc3)CC[C@]3(C)[C@H](CC[C@@H]4[C@@]5(C)CC[C@H](O)C(C)(C)[C@@H]5CC[C@]43C)[C@@H]12`, for which, in the assay with HCT-116 [1], the inhibition result is “Dose-dependent effect”. In addition, the outcome in the assay with HCT-116 [6], in the assay listed under Homo sapiens [8] and with HCT-116 [2] was Active. The IC50 amounted to 740 nM in [3] (Homo sapiens) and 700 nM in the assay on MCF7 (Homo sapiens, MCF7).
On to `C=C(C)[C@@H]1CC[C@]2(C(=O)OCCCC[P+](c3ccccc3)(c3ccccc3)c3ccccc3)CC[C@]3(C)[C@H](CC[C@@H]4[C@@]5(C)CC[C@H](OC(=O)C(Cl)Cl)C(C)(C)[C@@H]5CC[C@]43C)[C@@H]12`, for which the IC50 amounted to 1950 nM with Splenocyte; 1260 nM in [3] (Homo sapiens); 800 nM with MCF7 (Homo sapiens, MCF7). Besides, the outcome with HCT-116 [2] was Active.
Regarding `C=C(C)[C@@H]1CC[C@]2(C(=O)OCCOCCOCC[P+](c3ccccc3)(c3ccccc3)c3ccccc3)CC[C@]3(C)[C@H](CC[C@@H]4[C@@]5(C)CC[C@H](OC(C)=O)C(C)(C)[C@@H]5CC[C@]43C)[C@@H]12.[Br-]`, the IC50 in [3] (Homo sapiens) was found to be 980 nM; in the assay on MCF7 (Homo sapiens, MCF7), 850 nM. The Activity with HCT-116 [10] is on record as 29.9%.
